In ChEMBL document CHEMBL3867440, “Hernandezine, a Bisbenzylisoquinoline Alkaloid with Selective Inhibitory Activity against Multidrug-Resistance-Linked ATP-Binding Cassette Drug Transporter ABCB1” (J Nat Prod, 2016) one finds Ratio, viability and Activity data, which are given here for two compounds.

The target in data set [1] is T1, ATP-dependent translocase ABCB1 (Homo sapiens, UniProt P08183). The data set is described as follows: Inhibition of human ABCB1 transfected in HEK293 cells assessed as potentiation of doxorubicin-induced cytotoxicity by measuring doxorubicin resistance ratio at 1000 nM after 72 hrs by CCK8 assay relative to parental HEK293 cells (reference value: 96). Format: cell-based. The following applies: hek293, 72 h, 1 µM. Background: Formazan colour is commonly taken as a measure of viable cells.
T1 sequence (P08183 whole entry): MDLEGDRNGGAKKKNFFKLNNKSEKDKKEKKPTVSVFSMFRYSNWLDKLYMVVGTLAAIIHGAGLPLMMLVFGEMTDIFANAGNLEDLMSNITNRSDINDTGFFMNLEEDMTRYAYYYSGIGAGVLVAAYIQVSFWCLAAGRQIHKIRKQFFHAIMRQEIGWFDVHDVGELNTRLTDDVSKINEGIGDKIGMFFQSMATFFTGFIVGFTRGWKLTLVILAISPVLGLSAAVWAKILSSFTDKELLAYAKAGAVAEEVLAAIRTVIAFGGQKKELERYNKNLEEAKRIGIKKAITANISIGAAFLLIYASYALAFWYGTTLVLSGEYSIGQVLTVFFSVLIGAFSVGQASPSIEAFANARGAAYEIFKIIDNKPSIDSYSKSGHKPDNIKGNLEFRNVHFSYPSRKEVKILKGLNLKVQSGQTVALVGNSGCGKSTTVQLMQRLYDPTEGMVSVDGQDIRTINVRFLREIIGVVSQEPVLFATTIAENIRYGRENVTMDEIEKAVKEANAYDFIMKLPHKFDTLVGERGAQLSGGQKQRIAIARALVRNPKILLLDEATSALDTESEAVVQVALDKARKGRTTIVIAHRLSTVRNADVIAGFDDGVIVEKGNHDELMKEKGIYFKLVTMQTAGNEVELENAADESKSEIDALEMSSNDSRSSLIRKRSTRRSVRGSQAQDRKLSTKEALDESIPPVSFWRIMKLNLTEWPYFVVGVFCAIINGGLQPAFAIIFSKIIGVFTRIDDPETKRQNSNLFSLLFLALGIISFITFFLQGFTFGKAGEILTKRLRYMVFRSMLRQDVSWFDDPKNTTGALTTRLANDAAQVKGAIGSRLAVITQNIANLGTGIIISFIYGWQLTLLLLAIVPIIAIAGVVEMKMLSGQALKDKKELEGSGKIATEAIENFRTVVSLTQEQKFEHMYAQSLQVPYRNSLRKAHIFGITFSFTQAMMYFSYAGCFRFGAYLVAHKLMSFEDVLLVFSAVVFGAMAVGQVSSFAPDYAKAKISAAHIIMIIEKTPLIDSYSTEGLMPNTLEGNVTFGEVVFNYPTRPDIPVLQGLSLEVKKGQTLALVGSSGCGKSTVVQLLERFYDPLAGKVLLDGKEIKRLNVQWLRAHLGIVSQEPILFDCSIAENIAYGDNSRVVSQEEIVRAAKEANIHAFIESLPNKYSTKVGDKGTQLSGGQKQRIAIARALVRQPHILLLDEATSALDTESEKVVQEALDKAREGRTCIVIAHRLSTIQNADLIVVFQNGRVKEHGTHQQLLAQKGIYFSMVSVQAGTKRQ

In data set [2] the target is T1, ATP-dependent translocase ABCB1. Put plainly: Inhibition of ABCB1 in human KBV1 cells assessed as potentiation of doxorubicin-induced cytotoxicity by measuring doxorubicin resistance ratio at 1000 nM after 72 hrs by MTT assay relative to parental KB-3-1 cells (reference value: 34). It counts as cell-based. Particulars: kbv1, 72 h, 1 µM. The essentials:
(§1)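 Cells were kept in drug-free DMEM with 10% FCS for 7 days before assay, then plated at 5000 cells/well for 24 h. Drug at various concentrations was added with a nontoxic fixed level of modulator for 72 h, and the read-out was MTT. IC50 came from fitted curves (≥3 experiments). RR = IC50 of the resistant line / IC50 of the parental line.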

Data set [3] shares this target. Put plainly: Inhibition of ABCB1 in human KBV1 cells assessed as potentiation of colchicine-induced cytotoxicity by measuring colchicine resistance ratio at 1000 nM after 72 hrs by MTT assay relative to parental KB-3-1 cells (reference value: 55). Format: cell-based. Particulars: kbv1, 72 h, 1 µM. The essentials: as §1
For data set [4] the target is unchanged. The data set is described as follows: Inhibition of ABCB1 in human NCI-ADR-RES cells assessed as potentiation of doxorubicin-induced cytotoxicity by measuring doxorubicin resistance ratio at 1000 nM after 72 hrs by MTT assay relative to parental OVCAR8 cells (reference value: 46). Format: cell-based. The following applies: ovcar-8, 72 h, 1 µM. The essentials:
as §1

Data set [5] shares this target. The data set is described as follows: Inhibition of ABCB1 in human NCI-ADR-RES cells assessed as potentiation of vincristine-induced cytotoxicity by measuring vincristine resistance ratio at 1000 nM after 72 hrs by MTT assay relative to parental OVCAR8 cells (reference value: 435). Particulars: ovcar-8, 72 h, 1 µM. It counts as cell-based. The essentials: as §1
Data set [6] has as its system KB 3-1. The data set is described as follows: Induction of apoptosis in human KB-3-1 cells assessed as viable cells at 1 uM after 48 hrs by Annexin V-FITC/propidium iodide staining based FACS analysis (reference value: 88.4%). Format: functional. The following applies: KB 3-1, 48 h, read-out: Activity. In general terms: Flow cytometry measures light scatter and fluorescence of single cells or particles in a stream.

Data set [7] has as its system KB 3-1. The data set is described as follows: Induction of apoptosis in human KB-3-1 cells assessed as early apoptotic cells at 1 uM after 48 hrs by Annexin V-FITC/propidium iodide staining based FACS analysis (reference value: 5.1%). Format: functional.
The test system of data set [8] is KB 3-1. The data set is described as follows: Induction of apoptosis in human KB-3-1 cells assessed as late apoptotic cells at 1 uM after 48 hrs by Annexin V-FITC/propidium iodide staining based FACS analysis (reference value: 5.8%). Format: functional.
The test system of data set [9] is KB 3-1. Put plainly: Induction of apoptosis in human KB-3-1 cells assessed as necrotic cells at 1 uM after 48 hrs by Annexin V-FITC/propidium iodide staining based FACS analysis (reference value: 0.7%). It counts as functional.
Data set [10] deals with KB-V1. Put plainly: Induction of apoptosis in human KBV1 cells assessed as viable cells at 1 uM after 48 hrs by Annexin V-FITC/propidium iodide staining based FACS analysis (reference value: 86.1%). It counts as functional. Particulars: KB-V1, 48 h, read-out: Activity.
Data set [11] relates to KB-V1. Put plainly: Induction of apoptosis in human KBV1 cells assessed as early apoptotic cells at 1 uM after 48 hrs by Annexin V-FITC/propidium iodide staining based FACS analysis (reference value: 5.3%). Format: functional.
For data set [12], the system named is KB-V1. The data set is described as follows: Induction of apoptosis in human KBV1 cells assessed as late apoptotic cells at 1 uM after 48 hrs by Annexin V-FITC/propidium iodide staining based FACS analysis (reference value: 7.6%). It counts as functional.
The subject of data set [13] is KB-V1. The data set is described as follows: Induction of apoptosis in human KBV1 cells assessed as necrotic cells at 1 uM after 48 hrs by Annexin V-FITC/propidium iodide staining based FACS analysis (reference value: 1%). It counts as functional.
The test system of data set [14] is KB 3-1. The data set is described as follows: Potentiation of colchicine-induced apoptosis in human KB-3-1 cells assessed as viable cells at 1 uM after 48 hrs by Annexin V-FITC/propidium iodide staining based FACS analysis (reference value: 38.9%). The following applies: KB 3-1, 48 h, read-out: Activity. Format: functional.
Data set [15] deals with KB 3-1. The data set is described as follows: Potentiation of colchicine-induced apoptosis in human KB-3-1 cells assessed as early apoptotic cells at 1 uM after 48 hrs by Annexin V-FITC/propidium iodide staining based FACS analysis (reference value: 30.5%). It counts as functional.
For data set [16], the system named is KB 3-1. The data set is described as follows: Potentiation of colchicine-induced apoptosis in human KB-3-1 cells assessed as late apoptotic cells at 1 uM after 48 hrs by Annexin V-FITC/propidium iodide staining based FACS analysis (reference value: 25.7%). Format: functional.
Data set [17] relates to KB 3-1. Put plainly: Potentiation of colchicine-induced apoptosis in human KB-3-1 cells assessed as necrotic cells at 1 uM after 48 hrs by Annexin V-FITC/propidium iodide staining based FACS analysis (reference value: 4.9%). It counts as functional.
Data set [18] concerns the target T1, ATP-dependent translocase ABCB1. Put plainly: Inhibition of ABCB1 in human KBV1 cells assessed as potentiation of vincristine-induced cytotoxicity by measuring vincristine resistance ratio at 1000 nM after 72 hrs by MTT assay relative to parental KB-3-1 cells (reference value: 356). Format: cell-based. Particulars: kbv1, 72 h, 1 µM. The essentials: as §1
The target is the same in data set [19]. Put plainly: Inhibition of ABCB1 in human NCI-ADR-RES cells assessed as potentiation of colchicine-induced cytotoxicity by measuring colchicine resistance ratio at 1000 nM after 72 hrs by MTT assay relative to parental OVCAR8 cells (reference value: 59). Format: cell-based. Particulars: ovcar-8, 72 h, 1 µM. The essentials:
as §1

A further data set has as its system HEK293. Put plainly: Inhibition of human wild-type ABCG2 transfected in HEK293 cells assessed as potentiation of mitoxantrone-induced cytotoxicity by measuring mitoxantrone resistance ratio at 3000 nM after 72 hrs by CCK8 assay relative to parental HEK293 cells.

Consider `COc1cc2c(cc1OC)CN(CCc1ccc(NC(=O)c3cc(OC)c(OC)cc3NC(=O)c3cnc4ccccc4c3)cc1)CC2` [TARIQUIDAR], for which the Ratio in [1] was found to be 5; in [2] it was 1; in data set [3], 1; in data set [4] it was 3; in data set [5], 4; in data set [18] it was 1. Besides, the Ratio in data set [19] turned out to be 1. The results for the viability at 1 µM in the data set with KB 3-1 [6], with KB-V1 [10] and in the data set with KB 3-1 [14] were 92.1%, 91.1% and 37.2%, respectively. The Activity was 3.3% in the data set with KB 3-1 [7]; 4.4% with KB 3-1 [8]; 0.2% in the data set with KB 3-1 [9]; 3.5% in the data set with KB-V1 [11]; 5.2% in the data set with KB-V1 [12]; 0.2% in the data set with KB-V1 [13]. Further, the Activity with KB 3-1 [15] was 30.2%; with KB 3-1 [16] it was 27%; in the data set on KB 3-1 [17] it was 5.6%.

As for `COc1ccc2c3c([nH]c2c1)[C@H](C=C(C)C)N1C(=O)[C@@H]2CCCN2C(=O)[C@@H]1C3`, in the data set with HEK293, the Ratio was 7.
